Source: PubChem BioAssay (several laboratories)
TDP2 inh = blocks human TDP2 phosphodiesterase activity | O95551 | recombinant TDP2, T5PNP hydrolysis, p-nitrophenol absorbance 415 nm | inhibition, % at 12.8 µM | 370,000 tested, 0.34% active;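 active means inhibition above the mean of all tested compounds plus 3 SD, set per campaign, cut at about 25% in these data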
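Evaluation: % inhibition relative to enzyme-containing and enzyme-free wells. Material: recombinant human TDP2. Benchmarks: enzyme-free and DMSO wells. Timing: enzyme reaction with compound for 2 h at 37 °C. Compound dosing: 12.8 µM only. Measured by: p-Nitrophenol epi absorbance. Reagent: T5PNP substrate at 5 mM, a TopII-DNA adduct mimic. Replication: single well per compound.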
HKDC1 inh = inhibitors of human hexokinase HKDC1. Q2TB90. recombinant HKDC1, G6PDH/diaphorase resazurin coupled fluorescence. inhibition, % at 20 µM. 340,000 tested, 0.16% active. AID 493160;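 active means inhibition above about 35% when tested at 20 µM, limit read from the data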
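Test system: Recombinant HKDC1 (HK5) hexokinase enzyme, produced in-house | Input: HKDC1 at 5 µg/mL | Buffer or medium: Tris pH 8.0 buffer with MgCl2, Tween-20, BSA, BME | Schedule: 90 min reaction incubation at room temperature, dark | Technique: Resazurin-to-resorufin fluorescence via G6PDH and diaphorase coupling, 525/613 nm | Controls: DMSO wells with and without enzyme mix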
Fh CTSL1 inh = cathepsin L1 inhibition, PFM18AAP counter-screen; recombinant F. hepatica cathepsin L1, Z-Leu-Arg-MCA fluorescence; AID 1906; inhibition, % at 5.96 µM; 300,000 tested, 0.49% active;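 active means inhibition above the mean of all tested compounds plus 3 SD, set per screening campaign, cut at about 17% in these data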
PAD4 FP inh = blocks human protein arginine deiminase 4. Q9UM07. recombinant PAD4, RCA probe fluorescence polarization. inhibition, % at 6.36 µM. 330,000 tested, 0.41% active;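 active means percent inhibition above a cutoff equal to the mean of all tested compounds plus 3 SD, cut at about 15% in these data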
Target sequence (Q9UM07 whole entry, looked up): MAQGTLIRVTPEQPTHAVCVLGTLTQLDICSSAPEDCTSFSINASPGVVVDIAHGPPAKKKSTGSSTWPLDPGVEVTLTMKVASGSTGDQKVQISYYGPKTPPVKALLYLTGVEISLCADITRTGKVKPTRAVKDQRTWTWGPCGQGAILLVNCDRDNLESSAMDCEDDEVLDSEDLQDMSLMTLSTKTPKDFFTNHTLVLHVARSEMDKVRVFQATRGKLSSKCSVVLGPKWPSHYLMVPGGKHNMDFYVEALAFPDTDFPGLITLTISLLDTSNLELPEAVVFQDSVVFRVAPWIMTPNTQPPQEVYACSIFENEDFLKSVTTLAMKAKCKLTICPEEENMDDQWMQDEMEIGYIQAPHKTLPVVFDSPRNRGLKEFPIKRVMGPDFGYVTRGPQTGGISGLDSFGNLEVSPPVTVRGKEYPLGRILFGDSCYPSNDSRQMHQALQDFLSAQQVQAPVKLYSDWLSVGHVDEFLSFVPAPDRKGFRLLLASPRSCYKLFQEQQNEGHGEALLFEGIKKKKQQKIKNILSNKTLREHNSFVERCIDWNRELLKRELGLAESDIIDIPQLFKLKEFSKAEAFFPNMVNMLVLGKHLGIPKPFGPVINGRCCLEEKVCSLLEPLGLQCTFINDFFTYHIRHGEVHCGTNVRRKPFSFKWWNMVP
UCH37 inh = inhibitors of human deubiquitinating enzyme UCH37; Q9Y5K5; inhibition, % (no concentration beside the values); 330,000 tested, 0.33% active; AID 588478; purified proteasome/UCH37, Ub-AMC cleavage fluorescence;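 active means mean inhibition over replicate wells above about 20%, limit read from the data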
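System: Proteasome-associated human UCH37 deubiquitinase; Input: 0.15 nM proteasome in added enzyme buffer; Also added: Ub-AMC substrate from 1 µM stock; Incubation: 30 min compound-proteasome preincubation then 25 min substrate reaction, room temperature; Detection: fluorescence, ex 355 nm, em 460 nm; Read-out: % inhibition of Ub-AMC cleavage fluorescence; Benchmarks: no-proteasome and no-compound wells.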
GSTO1 counter = blocks human GSTO1 in RBBP9 counter-screen. 300,000 tested, 1.1% active. P78417. AID 1974. inhibition, % at 5.96 µM. recombinant GSTO1, activity-based probe fluorescence polarization;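 active means inhibition above the campaign mean inhibition plus 3 SD, cut at about 35% in these data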
GSTO1 inh conf = confirmation of human GSTO1 inhibitors | 2,400 tested, 54% active | AID 2176 | inhibition, % at 5.96 µM | shares compounds with GSTO1 counter | recombinant GSTO1, probe fluorescence polarization;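 active means inhibition above the primary screen's cutoff, its mean inhibition plus 3 SD, cut at about 35% in these data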;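 further: loss of polarization as inhibitors block binding of rhodamine sulfonate ester activity probe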
GSTO1 recomb ABPP = blocks recombinant human glutathione S-transferase omega 1. recombinant GSTO1, gel ABPP SE-Rh probe fluorescence. 130 tested, 30% active. inhibition, % at 1 µM. shares compounds with GSTO1 counter. AID 463110;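 active means inhibition of the enzyme GSTO1 above about 75%, limit read from the data; inactive means inhibition below that limit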
Hits are given with their value; i = inactive; nt = no result shown. A selection: hits, their analogues and other compounds. The true share with any hit is near 1.6%.

SMILES	TDP2 inh	HKDC1 inh	Fh CTSL1 inh	PAD4 FP inh	UCH37 inh	GSTO1 counter	GSTO1 inh conf	others
Cc1ccc(S(=O)(=O)C(C#N)c2nc3ccccc3nc2N2CCCC2)cc1 (centres undefined)	36.7	i	i	i	nt	51.0	i
Cc1cc[n+](-c2nc3ccccc3nc2C(=C=[N-])C#N)cc1	i	i	i	i	i	47.4	i
Cc1ccc(NC(=O)CSc2nnc([C@H](C)NC(=O)OC(C)(C)C)o2)c(C)c1	i	i	i	i	i	i	nt
CC(CNc1ccccc1O)C(=O)O (centres undefined)	i	i	i	i	i	45	i
Cc1ccc2c(c1)C(=NO)CCS2	nt	nt	nt	nt	i	nt	nt
O=C(CCl)N(CCc1ccccc1)CCc1ccccc1	i	i	39	i	nt	79	96	GSTO1 recomb ABPP=82
CC1(S(=O)(=O)O)CC(=O)c2ccccc2C1=O (centres undefined)	i	i	i	i	i	73.8	73.5
COc1cc(OC)cc(C(=O)N2CCN(C(=O)c3ccc(OC)c(OC)c3)CC2)c1	i	i	i	i	i	i	nt
CC(=O)Nc1ccccc1NC(=O)CC(C)=NNC(=O)Cc1cccc2ccccc12	nt	nt	nt	nt	i	nt	nt
O=S(=O)(c1ccc(N=C2NN=C(c3cc(F)ccc3F)CS2)cc1)N1CCOCC1	i	i	nt	nt	i	nt	nt
O=C1NC(=O)C(c2ccccc2[N+](=O)[O-])=C1Nc1ccc(O)c(Cl)c1	i	i	i	46.0	i	63.6	49.3
CCCCn1c(N)c(N(CCOC)C(=O)C(C)N2C(=O)c3ccccc3C2=O)c(=O)[nH]c1=O (centres undefined)	i	i	i	i	i	67	i
O=C(/C=C/c1ccoc1)c1ccccc1O	i	i	i	i	i	i	nt
Cc1cc(C)n(C(=O)CN2C(=O)c3ccccc3C2=O)n1	i	i	i	i	i	i	nt
Cc1cccc(CCNS(=O)(=O)c2ccc3c(c2)oc(=O)n3C)c1	i	i	i	i	i	55	58
C[n+]1cccc2ccc3c(c21)OC(N)=C(C#N)C3c1ccccc1 (centres undefined)	i	i	i	i	nt	i	nt
COc1ccc(OC)c2sc(N3CCN(C(=O)c4ccc([N+](=O)[O-])s4)CC3)nc12	i	i	i	i	i	54.0	i
COC(=O)C1C(O)=C(C=Nc2ccccc2)C(=O)CC1(C)C (centres undefined)	i	i	i	i	i	i	nt
CC(=O)Oc1cc(OC(C)=O)c2c(C)cc(=O)oc2c1	i	i	i	i	i	53.2	i
O=C(CSc1nnc(-c2ccc(Cl)cc2Cl)n1C1CCCCC1)NC1CCS(=O)(=O)C1 (centres undefined)	i	i	i	i	i	45.1	i
Cc1csc(Cn2c(CN(C)C)nc3ccccc3c2=O)n1	i	i	i	i	i	42.8	i
CC1(C)Cc2c(sc3nc(NN=Cc4ccccc4)[nH]c(=O)c23)CO1	nt	nt	nt	nt	i	nt	nt
c1coc(-c2nc3ccccc3nc2-c2ccco2)c1	27.8	i	i	i	i	61.5	60.6
O=c1c(-c2ccc([N+](=O)[O-])cc2)coc2c(O)c(O)ccc12	i	i	i	i	nt	53.4	i
Cc1[nH]n(-c2ccccc2)c(=O)c1N=Nc1c(O)cc(S(=O)(=O)N(C)C)c2ccccc12	i	i	i	i	i	46.9	70.8
SMILES	TDP2 inh	HKDC1 inh	Fh CTSL1 inh	PAD4 FP inh	UCH37 inh	GSTO1 counter	GSTO1 inh conf	others
N#CC(=C=[N-])c1nc2ccccc2nc1-[n+]1ccccc1	i	i	i	i	i	64.0	36.5
Oc1ccc(/C=N/Nc2ccnc3cc(Cl)ccc23)cc1O	i	i	i	i	nt	38.0	i
C=C1c2cccc(O)c2C(O)=C2C(=O)[C@]3(O)C(O)=C(C(N)=O)C(=O)[C@@H](N(C)C)[C@@H]3[C@@H](O)[C@H]12	i	i	i	i	i	63.2	70.0
O=C1c2c(O)cccc2Cc2cccc(O)c21	i	i	i	i	i	45.4	i
O=C1c2ccccc2C(=O)c2c1oc(C(F)(F)F)c2C(=O)c1ccccc1	i	i	26	i	24	62	71
C=CCNC(=S)NN=C(C)c1ccc(-n2ccnc2)cc1	nt	nt	nt	nt	i	nt	nt
Cc1c(O)ccc2cc(S(=O)(=O)c3ccccc3)c(=O)oc12	i	i	i	i	i	i	nt
Nc1c(C(=O)NC2CC2)sc2nc3c(c(-c4ccco4)c12)CC/C3=C/c1ccco1	nt	i	i	i	i	62.0	36.7
C/C(=N\N=C(/N)SC1CC(=O)N(c2ccccc2)C1=O)c1cccs1 (centres undefined)	i	i	i	i	nt	i	nt
C/C(=N/NC(=O)Cc1cc(=O)[nH][nH]1)c1ccc([N+](=O)[O-])cc1	i	i	i	i	nt	57	i
CC1(C)N=C(C=NO)C=[N+]1[O-]	nt	nt	nt	nt	i	nt	nt
COc1ccc(C=NNC(=O)CN2CCCCCCC2)c(C)c1C	nt	nt	nt	nt	i	nt	nt
CC(C)CNC(=O)NC1(C(F)(F)F)Oc2ccccc2O1	i	i	i	i	i	51	i
O=S(=O)(c1ccccc1)c1cc(O)ccc1O	i	i	i	i	i	64.2	i
Cc1[nH]c2ccccc2c1SCC(=O)O	i	i	i	i	i	i	nt
Cc1oc2c(c1C(=O)NCc1cccnc1)C(=O)c1ccccc1C2=O	nt	i	31.0	i	21.9	59.7	48.4
NC1=NC(=O)/C(=C\c2ccco2)S1	i	i	i	i	i	41	i
Cc1nc2ccc(Br)cn2c1C(=O)NN=Cc1ccccc1[N+](=O)[O-]	nt	nt	nt	nt	i	nt	nt
O=C(/C=C/c1ccccc1)C1C(=O)c2ccccc2C1=O	i	i	i	i	i	i	nt
Cc1ccc(Cl)cc1NC(=O)CCC(=O)O	i	i	i	i	i	63.7	i
O=C(Cn1c(C(F)(F)F)nc2ccccc21)NN=Cc1ccco1	nt	nt	nt	nt	i	nt	nt
CC(C)c1c(C(=O)NN=C/C=C/c2ccccc2)nnn1-c1nonc1N	nt	nt	nt	nt	i	nt	nt
CCCCNC(=O)C(=O)NN=Cc1ccc(OCC(=O)Nc2cccc(OC)c2)c(OC)c1	nt	nt	nt	nt	i	nt	nt
O=c1c2ccccc2nc(COc2ccccc2)n1/N=C/c1ccc(O)c(O)c1	i	i	i	i	nt	53	i
CC(C)c1ccc(C=NNC(=O)c2cccc(Cl)c2)cc1	nt	nt	nt	nt	i	nt	nt
O=C1C=C(O)c2c(O)cccc2C1=O	nt	nt	i	i	nt	38	i
S=C(NN=C1CCc2ccccc21)NC1CCCCC1	nt	nt	nt	nt	i	nt	nt
Cc1ccc(C=NNC(=O)CSc2nnc(-c3ccc(Cl)cc3)n2-c2ccccc2)o1	nt	nt	nt	nt	i	nt	nt
